Source: ChEMBL document CHEMBL4699573, “Design, Synthesis, and Pharmacological Evaluation of Analogues Derived from the PLEV Tetrapeptide as Protein-Protein Interaction Modulators of Voltage-Gated Sodium Channel 1.6” (J Med Chem, 2020)
The source made the active and inactive calls. The rule behind the calls is not given here. Starred links: 1 amine or outer side, 2 acyl side, 3 side chain; linkers in the order of their positions; H or OH if unused. Residues, ends and D or L forms follow the SMILES beside them. *: point of attachment. Adamantane1carbonyl = O=C(C12CC3CC(CC(C3)C1)C2)*; Benzenesulfonyl(4-F) = O=S(=O)(c1ccc(F)cc1)*; NH(1-Adamantyl) = C1C2CC3CC1CC(N*)(C2)C3; Cyclohexanecarbonyl = O=C(C1CCCCC1)*; Decanoyl = CCCCCCCCCC(=O)*; Cbz = O=C(OCc1ccccc1)*; NHcHex = C1CCC(N*)CC1; CO = O=C([*:1])[*:2]; Bz = O=C(c1ccccc1)*; OtBu = CC(C)(C)O*; X3 = OC1CN(*)C1; OAll = C=CCO*; OPr = CCCO*

Assays:
[1] = test system: HEK293; test: Modulation of recombinant human FGF141b (1 to 252 residues)-recombinant human Nav1.6 C-terminal tail (1763 to 1976 residues) protein-protein interaction expressed in HEK293 cells assessed as relative luminescence value at 50 uM measured at 2 mins interval for 20 mins by split-luciferase complementation assay relative to control; type: cell-based; conditions: time min 2-20
Summary of the method: (§1)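 Double-stable HEK293 line expressing CLuc-FGF14 and CD4-Nav1.6-C-tail-NLuc, kept on G418 and puromycin. Cells seeded for 24 h, then given compound for 1 h in serum-free, phenol red-free DMEM/F12 with a final 0.5% DMSO: 50 μM for screening, 0.25–100 μM over eight concentrations for dose-response; n = 4. D-luciferin added and read every 2 min for 20 min at 37 °C. Peak luminescence expressed as percent of per-plate DMSO mean (n = 32). IC50 from four-parameter nonlinear fit. At least 3 experiments.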

[2] = target: T1, Sodium channel protein type 8 subunit alpha (Homo sapiens, UniProt Q9UQD0); test: Binding affinity to human recombinant Nav1.6 C-terminal domain expressed in Escherichia coli BL21 assessed as dissociation constant by SPR analysis
Summary of the method: (§2)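 Biacore T100 runs with FGF14 (17,896 RU) or Nav1.6 C-tail (6,800 RU) amine-coupled on CM5 at pH 5.5. Compounds at 0.195–200 μM in PBS, 0.005% Tween-20, 2% DMSO; 50 μL/min at 25 °C. 120 s association, 150 s dissociation, DMSO calibration, blank subtraction. Rates from a Langmuir 1:1 fit; KD averages the kinetic and steady-state values. At least duplicate experiments.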
Target sequence in this assay (Q9UQD0 whole entry, the tested form may be a part): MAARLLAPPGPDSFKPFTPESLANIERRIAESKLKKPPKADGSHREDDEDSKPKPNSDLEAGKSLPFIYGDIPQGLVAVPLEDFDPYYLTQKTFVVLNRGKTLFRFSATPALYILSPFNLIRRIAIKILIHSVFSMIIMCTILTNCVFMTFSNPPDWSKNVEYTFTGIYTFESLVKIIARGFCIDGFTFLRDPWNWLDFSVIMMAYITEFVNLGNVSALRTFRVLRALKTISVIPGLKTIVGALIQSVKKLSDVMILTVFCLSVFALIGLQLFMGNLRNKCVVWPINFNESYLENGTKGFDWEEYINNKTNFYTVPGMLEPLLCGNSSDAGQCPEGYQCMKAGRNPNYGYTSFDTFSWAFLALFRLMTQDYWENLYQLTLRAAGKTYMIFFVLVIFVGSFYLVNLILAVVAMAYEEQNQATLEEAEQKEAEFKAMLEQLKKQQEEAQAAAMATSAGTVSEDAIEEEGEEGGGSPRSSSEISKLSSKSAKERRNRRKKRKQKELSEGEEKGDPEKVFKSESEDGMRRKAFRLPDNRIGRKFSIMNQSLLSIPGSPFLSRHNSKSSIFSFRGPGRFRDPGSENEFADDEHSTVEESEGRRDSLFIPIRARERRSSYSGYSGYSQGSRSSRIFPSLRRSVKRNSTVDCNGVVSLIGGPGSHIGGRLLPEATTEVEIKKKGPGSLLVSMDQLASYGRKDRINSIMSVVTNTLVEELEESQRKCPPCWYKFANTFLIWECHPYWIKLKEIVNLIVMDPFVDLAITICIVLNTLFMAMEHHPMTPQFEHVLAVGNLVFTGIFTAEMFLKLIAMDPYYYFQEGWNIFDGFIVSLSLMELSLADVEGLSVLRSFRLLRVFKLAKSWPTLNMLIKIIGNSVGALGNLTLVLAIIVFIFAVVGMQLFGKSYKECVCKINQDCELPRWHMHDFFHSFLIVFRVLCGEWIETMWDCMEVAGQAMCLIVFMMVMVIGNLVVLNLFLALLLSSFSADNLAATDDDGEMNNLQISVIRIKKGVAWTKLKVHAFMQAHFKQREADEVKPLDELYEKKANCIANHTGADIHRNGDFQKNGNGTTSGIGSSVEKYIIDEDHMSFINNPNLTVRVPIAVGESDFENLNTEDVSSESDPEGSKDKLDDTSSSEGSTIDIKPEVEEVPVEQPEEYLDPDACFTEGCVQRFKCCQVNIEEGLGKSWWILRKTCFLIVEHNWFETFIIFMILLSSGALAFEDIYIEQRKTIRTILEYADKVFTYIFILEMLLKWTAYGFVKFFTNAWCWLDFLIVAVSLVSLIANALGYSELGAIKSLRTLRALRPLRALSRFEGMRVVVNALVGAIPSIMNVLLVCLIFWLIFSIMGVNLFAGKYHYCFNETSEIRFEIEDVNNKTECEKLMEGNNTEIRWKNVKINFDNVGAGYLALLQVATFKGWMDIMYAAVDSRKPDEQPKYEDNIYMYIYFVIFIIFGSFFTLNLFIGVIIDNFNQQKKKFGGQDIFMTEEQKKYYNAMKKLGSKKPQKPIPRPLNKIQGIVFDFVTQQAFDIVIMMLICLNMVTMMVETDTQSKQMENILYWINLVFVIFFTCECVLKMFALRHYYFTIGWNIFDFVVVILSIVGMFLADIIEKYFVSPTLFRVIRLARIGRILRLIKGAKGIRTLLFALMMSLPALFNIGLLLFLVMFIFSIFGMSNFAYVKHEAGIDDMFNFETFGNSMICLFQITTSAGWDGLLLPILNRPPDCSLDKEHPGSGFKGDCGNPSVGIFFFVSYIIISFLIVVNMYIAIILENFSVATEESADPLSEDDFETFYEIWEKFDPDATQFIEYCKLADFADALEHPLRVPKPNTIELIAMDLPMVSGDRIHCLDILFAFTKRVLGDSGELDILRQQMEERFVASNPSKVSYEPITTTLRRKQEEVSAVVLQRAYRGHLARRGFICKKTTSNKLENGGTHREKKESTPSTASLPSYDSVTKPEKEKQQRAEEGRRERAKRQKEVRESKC

[3] = target: T2, Fibroblast growth factor 14 (Homo sapiens) (UniProt Q92915); test: Binding affinity to human recombinant FGF14 expressed in Escherichia coli BL21 assessed as association rate constant by SPR analysis; conditions: filed as modulator; summary of the method: as §2
T2 sequence (whole entry): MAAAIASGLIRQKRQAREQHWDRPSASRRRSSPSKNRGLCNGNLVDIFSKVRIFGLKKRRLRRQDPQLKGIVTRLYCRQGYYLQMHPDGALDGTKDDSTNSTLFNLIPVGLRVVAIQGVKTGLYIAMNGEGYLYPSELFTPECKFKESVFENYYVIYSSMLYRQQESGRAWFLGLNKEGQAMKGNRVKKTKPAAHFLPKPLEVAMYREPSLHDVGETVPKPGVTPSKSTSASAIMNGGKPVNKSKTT

[4] = target: T2, Fibroblast growth factor 14 (Homo sapiens); test: Binding affinity to human recombinant FGF14 expressed in Escherichia coli BL21 assessed as dissociation rate constant by SPR analysis; conditions: filed as modulator; summary of the method: as §2
[5] = Modulation of recombinant human FGF141b (1 to 252 residues)-recombinant human Nav1.6 C-terminal tail (1763 to 1976 residues) protein-protein interaction expressed in HEK293 cells measured at 2 mins interval for 20 mins by split-luciferase complementation assay; type: cell-based; summary of the method: as §1
[6] = target: T1, Sodium channel protein type 8 subunit alpha; test: Binding affinity to human recombinant Nav1.6 C-terminal domain expressed in Escherichia coli BL21 assessed as dissociation rate constant by SPR analysis; conditions: filed as modulator; summary of the method: as §2
Target sequence in this assay (Q9UQD0 whole entry, looked up, the tested form may be a part): as the sequence (Q9UQD0 whole entry, the tested form may be a part) above

[7] = test system: HEK293; test: Modulation of recombinant human FGF141b (1 to 252 residues)-recombinant human Nav1.6 C-terminal tail (1763 to 1976 residues) protein-protein interaction expressed in HEK293 cells measured at 2 mins interval for 20 mins by split-luciferase complementation assay relative to control; type: cell-based; conditions: filed as modulator, time min 2-20; summary of the method: as §1
[8] = target: T3, Fibroblast growth factor 14 (Homo sapiens, UniProt Q92915); test: Binding affinity to human recombinant FGF14 expressed in Escherichia coli BL21 assessed as dissociation constant by SPR analysis; summary of the method: as §2
T3 sequence (Q92915 whole entry): T2 sequence (whole entry)

[9] = target: T1, Sodium channel protein type 8 subunit alpha; test: Binding affinity to human recombinant Nav1.6 C-terminal domain expressed in Escherichia coli BL21 assessed as association rate constant by SPR analysis; conditions: filed as modulator; summary of the method: as §2
Target sequence in this assay (Q9UQD0 whole entry, looked up, the tested form may be a part): as the sequence (Q9UQD0 whole entry, the tested form may be a part) above

[10] = test system: HEK293; test: Inhibition of full-length Photinus pyralis luciferase transfected in HEK293 cells at 25 uM incubated for 1 hrs by split-luciferase complementation assay; type: cell-based
Summary of the method: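 HEK293 cells transfected with full-length Photinus pyralis luciferase, then treated 1 h with 25 μM compound (n = 4) or 0.5% DMSO (n = 32). Luminescence read after D-luciferin addition, as in the LCA, normalized to per-plate DMSO controls. One-way ANOVA with Dunnett's test.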

[11] = target: T2, Fibroblast growth factor 14 (Homo sapiens); test: Binding affinity to human recombinant FGF14 expressed in Escherichia coli BL21 assessed as assessed as induction of protein denaturation by measuring change in melting temperature at 50 uM by fluorescent dye based thermal shift assay; conditions: filed as modulator
[12] = target: T1, Sodium channel protein type 8 subunit alpha; test: Binding affinity to human recombinant Nav1.6 C-terminal domain expressed in Escherichia coli BL21 assessed as assessed as induction of protein denaturation by measuring change in melting temperature at 10 uM by fluorescent dye based thermal shift assay; conditions: filed as modulator, dose 50.0 µM
Target sequence in this assay (Q9UQD0 whole entry, looked up, the tested form may be a part): as the sequence (Q9UQD0 whole entry, the tested form may be a part) above

[13] = test system: HEK293; test: Cytotoxicity against HEK293 cells assessed as reduction in cell viability measured after 18 hrs by celltiter-blue assay; conditions: human, hek293, 18 h

For `CC(C)C[C@H](NC(=O)[C@@H]1CCCN1C(=O)NC12CC3CC(CC(C3)C1)C2)C(=O)N[C@@H](CCC(=O)OC(C)(C)C)C(=O)N[C@H](C(N)=O)C(C)C` ({NH(1-Adamantyl)-CO}-PLE(OtBu)V-NH2), which Activity [1] is on record?
The Activity was 83.5%.

Which Kd [2] does the source give for `CCCOC(=O)[C@@H](NC(=O)[C@H](CCC(=O)OC(C)(C)C)NC(=O)[C@H](CC(C)C)NC(=O)[C@@H]1CCCN1C(=O)C12CC3CC(CC(C3)C1)C2)C(C)C` (Adamantane1carbonyl-PLE(OtBu)V-OPr) here?
Its Kd is 90.1 µM.

And the K [3]?
The K was 2.89 10^2/M/s.

And the K [4]?
Its K is 2.04 10^-2/s.

And the IC50 [5]?
Its IC50 is 22.5 µM.

And the K [6]?
Its K is 4.92 10^-2/s.

What about the Efficacy [7] of the same molecule?
Its Efficacy is 83.3%.

What about the Kd [8] of the same molecule?
Its Kd is 11.4 µM.

And the K [9]?
Its K is 3.4 10^2/M/s.

With `C=CCOC(=O)[C@@H](NC(=O)[C@H](CCC(=O)OC(C)(C)C)NC(=O)[C@H](CC(C)C)NC(=O)[C@@H]1CCCN1C(=O)OCc1ccccc1)C(C)C` (Cbz-PLE(OtBu)V-OAll) as the molecule, how does the Kd [2] read?
Its Kd is > 200 µM.

What about the IC50 [5] of the same molecule?
The IC50 was 15.4 µM.

What about the inhibition [10] of the same molecule?
The inhibition was “inactive”.

And the K [6]?
Its K is 4.49 10^-3/s.

And the ΔTm [11]?
Its ΔTm is 0.67 °C.

What about the Efficacy [7] of the same molecule?
The Efficacy was 90.7%.

What about the ΔTm [12] of the same molecule?
The ΔTm was -0.87 °C.

What about the K [9] of the same molecule?
The K was 2.57 10^5/M/s.

What about the Activity [13] of the same molecule?
Its Activity is “Non-Toxic”.

And the Activity ([1]; filed as modulator)?
The Activity was 11.9%.

Which Activity [1] does the source give for `CC(C)C[C@H](NC(=O)[C@@H]1CCCN1C(=O)C1CCCCC1)C(=O)N[C@@H](CCC(=O)OC(C)(C)C)C(=O)N[C@H](C(N)=O)C(C)C` (Cyclohexanecarbonyl-PLE(OtBu)V-NH2) here?
Its Activity is 104%.

Which IC50 [5] does the source give for `CC(C)C[C@H](NC(=O)[C@@H]1CCCN1C(=O)C12CC3CC(CC(C3)C1)C2)C(=O)N[C@@H](CCC(=O)OC(C)(C)C)C(=O)N[C@H](C(N)=O)C(C)C` (Adamantane1carbonyl-PLE(OtBu)V-NH2) here?
Its IC50 is 49 µM.

And the inhibition [10]?
The inhibition was “inactive”.

What about the Efficacy [7] of the same molecule?
The Efficacy was 82.1%.

What about the Activity [13] of the same molecule?
The Activity was “Non-Toxic”.

And the Activity [1]?
The Activity was 68.7%.

For `CC(C)C[C@H](NC(=O)[C@@H]1CCCN1C(=O)OCc1ccccc1)C(=O)N[C@@H](CCC(=O)OC(C)(C)C)C(=O)N[C@H](C(=O)NC12CC3CC(CC(C3)C1)C2)C(C)C` (Cbz-PLE(OtBu)V-{NH(1-Adamantyl)}), which Activity [1] is on record?
Its Activity is 81.5%.

For `CC(C)C[C@H](NC(=O)[C@@H]1CCCN1C(=O)OCc1ccccc1)C(=O)N[C@@H](CCC(=O)OC(C)(C)C)C(=O)N[C@H](C(=O)NC1CCCCC1)C(C)C` (Cbz-PLE(OtBu)V-NHcHex), which Activity [1] is on record?
Its Activity is 117%.

With `CC(=O)N1CCC[C@H]1C(=O)N[C@@H](CC(C)C)C(=O)N[C@@H](CCC(=O)O)C(=O)N[C@H](C(N)=O)C(C)C` (Ac-PLEV-NH2) as the molecule, how does the Activity [1] read?
Its Activity is 79.4%.

For `CC(C)C[C@H](NC(=O)[C@@H]1CCCN1C(=O)OCc1ccccc1)C(=O)N[C@@H](CCC(=O)OC(C)(C)C)C(=O)N[C@H](C(=O)N1CC(O)C1)C(C)C` (Cbz-PLE(OtBu)V-X3), which Activity [1] is on record?
Its Activity is 112%.

Which Activity [1] does the source give for `CC(C)C[C@H](NC(=O)[C@@H]1CCCN1S(=O)(=O)c1ccc(F)cc1)C(=O)N[C@@H](CCC(=O)OC(C)(C)C)C(=O)N[C@H](C(N)=O)C(C)C` ({Benzenesulfonyl(4-F)}-PLE(OtBu)V-NH2) here?
The Activity was 86.4%.

With `COC(=O)[C@@H](NC(=O)[C@H](CCC(=O)OC(C)(C)C)NC(=O)[C@H](CC(C)C)NC(=O)[C@@H]1CCCN1C(C)=O)C(C)C` (Ac-PLE(OtBu)V-OMe) as the molecule, how does the Activity [1] read?
The Activity was 95%.

Which Activity [1] does the source give for `CCCCCCCCCC(=O)N1CCC[C@H]1C(=O)N[C@@H](CC(C)C)C(=O)N[C@@H](CCC(=O)OC(C)(C)C)C(=O)N[C@H](C(N)=O)C(C)C` (Decanoyl-PLE(OtBu)V-NH2) here?
Its Activity is 114%.

For `CC(C)C[C@H](NC(=O)[C@@H]1CCCN1C(=O)c1ccccc1)C(=O)N[C@@H](CCC(=O)OC(C)(C)C)C(=O)N[C@H](C(N)=O)C(C)C` (Bz-PLE(OtBu)V-NH2), which Activity [1] is on record?
The Activity was 105%.
